From PubChem BioAssay
UCH37 inh: inhibitors of human UCH37 deubiquitinase, primary screen, biochemical, Ub-AMC cleavage, fluorescence. Ubiquitin carboxyl-terminal hydrolase isozyme L5 (Homo sapiens), Q9Y5K5. purified proteasome/UCH37. inhibition, % (concentration not given with the values). hit rate 0.33% among 330,000;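 active = mean inhibition over replicate wells above about 20%, limit read from the data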
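Reagent: Ub-AMC substrate; assay system: Proteasome-associated human UCH37 deubiquitinase; controls: no-proteasome and no-compound wells; read-out: % inhibition of Ub-AMC cleavage fluorescence; timing: 30 min preincubation with enzyme, 25 min cleavage at room temperature; signal: AMC fluorescence from Ub-AMC cleavage, excitation 355 nm, emission 460 nm; buffer or medium: Tris-HCl pH 7.4 plus ovalbumin, ATP-MgCl2, DTT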
SENP7 inh: SENP7 protease inhibitors, primary screen, biochemical, luminescence, uHTS; Sentrin-specific protease 7 (Homo sapiens), Q9BQF6; recombinant SENP7, Z-RLRGG-aminoluciferin luminescence, 40 min; inhibition, % at 5 µM; hit rate 1.5% among 330,000; AID 434973, 2010;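 active = inhibition above about 50% at the single test dose, limit read from the data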
SENP8 block-1: SENP8 protease inhibitors, primary screen, biochemical, luminescence; Sentrin-specific protease 8 (Homo sapiens), Q96LD8; purified SENP8, Z-RLRGG-aminoluciferin cleavage; inhibition, % at 10 µM; hit rate 1.2% among 330,000; AID 2540, 2010; in the data active = inhibition above about 50%
Target sequence (Q96LD8 whole entry, looked up): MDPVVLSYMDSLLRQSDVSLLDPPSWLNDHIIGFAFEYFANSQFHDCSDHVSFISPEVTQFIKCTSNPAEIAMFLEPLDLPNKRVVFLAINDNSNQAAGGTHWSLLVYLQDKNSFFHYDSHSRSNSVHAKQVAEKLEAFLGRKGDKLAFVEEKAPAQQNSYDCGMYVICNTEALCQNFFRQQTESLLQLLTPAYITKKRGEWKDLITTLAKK
SENP1 inh: human SENP1 catalytic domain inhibitors, primary screen, biochemical, FRET, uHTS. AID 624204, 2012. recombinant SENP1 catalytic domain, CyPet-SUMO1-YPet FRET cleavage. Sentrin-specific protease 1 (Homo sapiens), Q9P0U3. hit rate 0.21% among 360,000. inhibition, % at 10 µM;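 active = inhibition at least 30% at 10 µM, raw YFP signal under a set limit, fluorescence ratio 0.5 to 1.5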
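Test system: human SENP1 catalytic domain; medium: Tris pH 8 buffer plus EDTA, NaCl, BME, BSA, NP40, catalase; incubation: 50 min reaction at room temperature; technique: FRET, CFP and YFP emission; controls: no-enzyme low control and enzyme-plus-DMSO high control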
SENP6 block: SENP6 protease inhibitors, primary screen, biochemical, luminescence, uHTS; Sentrin-specific protease 6 (Homo sapiens), Q9GZR1; Recombinant SENP6 catalytic domain, aminoluciferin luminescence; inhibition, % at 10 µM; hit rate 1.8% among 330,000;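 active = inhibition above about 50% at the single tested dose, limit read from the data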
Target sequence (Q9GZR1 628-1112 limits assumed): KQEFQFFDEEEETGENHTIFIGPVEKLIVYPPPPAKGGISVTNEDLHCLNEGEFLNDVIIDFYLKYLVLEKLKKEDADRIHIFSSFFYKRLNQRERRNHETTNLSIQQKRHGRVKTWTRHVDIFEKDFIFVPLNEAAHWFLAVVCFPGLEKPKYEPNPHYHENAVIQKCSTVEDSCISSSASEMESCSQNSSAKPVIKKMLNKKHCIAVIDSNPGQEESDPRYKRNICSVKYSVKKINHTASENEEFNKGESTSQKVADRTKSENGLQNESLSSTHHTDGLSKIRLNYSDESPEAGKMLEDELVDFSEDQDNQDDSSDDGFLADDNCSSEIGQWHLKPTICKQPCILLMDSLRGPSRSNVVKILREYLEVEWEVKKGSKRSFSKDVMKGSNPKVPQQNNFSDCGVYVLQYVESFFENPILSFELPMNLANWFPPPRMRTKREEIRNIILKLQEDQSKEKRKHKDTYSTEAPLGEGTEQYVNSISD
SENP8 block-2: human SENP8 protease inhibitors, primary screen, biochemical, fluorescence, Nedd8 protein substrate, uHTS. hit rate 0.64% among 360,000. inhibition, % at 20 µM. Sentrin-specific protease 8 (Homo sapiens), Q96LD8. recombinant SENP8; in the data active = inhibition mostly above about 40%, no sharp cut-off; inactive = mostly below about 27%
SENP8 confirm: SENP8 protease inhibitors, retest, confirmation, biochemical, luminescence, single concentration | shares compounds with SENP7 inh | Recombinant SENP8, Z-RLRGG-aminoluciferin luminescence, 60 min | inhibition, % at 12.5 µM | hit rate 40% among 6,200 | AID 488912, 2010;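 active = mean inhibition across replicates above about 50%, limit read from the data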
SENP6 confirm: SENP6 protease inhibitors, confirmation, biochemical, luminescence, single concentration; shares compounds with SENP7 inh; recombinant SENP6, Z-RLRGG-aminoluciferin luminescence; inhibition, % at 12.5 µM; hit rate 58% among 6,200; AID 488915, 2010
SENP7 conf: SENP7 protease inhibitors, retest, confirmation, biochemical, luminescence, single concentration; recombinant SENP7, Z-RLRGG-aminoluciferin luminescence, 40 min; hit rate 69% among 6,200; shares compounds with SENP7 inh; inhibition, % at 12.5 µM
Casp3 SENP sel: caspase-3 protease inhibitors, confirmation, selectivity assay for SENP inhibitor project, biochemical, single concentration. inhibition, % at 12.5 µM. purified caspase-3, Z-DEVD-aminoluciferin luminescence, 60 min. hit rate 60% among 6,200. shares compounds with SENP7 inh;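 active = mean inhibition above about 50%, limit read from the data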
Luc interf: interferes with luciferase luminescence in SENP counter-screen; Pre-incubated SENP8/Z-RLRGG-aminoluciferin, luciferase luminescence interference; AID 488919; shares compounds with SENP7 inh; hit rate 39% among 6,200; inhibition, % at 12.5 µM;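 active = mean inhibition above about 50% when retested at one dose, limit read from the data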
Hits are given with their value; - = inactive; . = no result shown. Shown are actives, neighbours in structure and some others; about 2.6% of the full set was active somewhere.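 Rule for the calls, unless noted: active = mean inhibition above about 50% in the one-dose retest (limit read from the data); inactive = the rest.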

SMILES | UCH37 inh | SENP7 inh | SENP8 block-1 | SENP1 inh | SENP6 block | SENP8 block-2 | SENP8 confirm | SENP6 confirm | SENP7 conf | Casp3 SENP sel | Luc interf
CC(Cn1nnc2ccccc21)=NOC(=O)c1c(F)cccc1F | - | . | . | . | . | . | . | . | . | . | .
CC(=NNC(=O)c1ccc(C)s1)c1cccc(NC(=O)COc2ccc(Cl)cc2C)c1 | - | . | . | . | . | . | . | . | . | . | .
COc1cc(C(=O)NN=Cc2ccccn2)cc(OC)c1OC | - | . | . | . | . | . | . | . | . | . | .
O=C(N/N=C/c1cccc(Oc2ccccc2)c1)c1cccc(O)c1 | . | - | - | - | 60 | - | - | - | 62 | - | -
O=[N+]([O-])c1ccc(CNc2ccc(F)cc2)s1 | - | - | - | - | - | - | . | . | . | . | .
COc1cc(/C=N/Nc2ccc(C(=O)O)cc2)cc(OC)c1OC | . | 71 | 74 | - | 88 | - | 88 | 86 | 98 | 81 | -
Cc1nnsc1NC(=O)OCc1ccccc1Cl | - | - | - | - | 55 | - | - | - | 63 | - | -
COc1ccc(/C(O)=C2\C(=O)C(=O)N(CCN(C)C)C2c2cccc(OC)c2OC)cc1 (centres undefined) | - | - | - | - | - | - | . | . | . | . | .
Oc1c(C=Nc2ncn[nH]2)ccc2ccccc12 | - | . | . | . | . | . | . | . | . | . | .
CSc1nnc(C(C)(C)C)c(=O)n1N=Cc1c(O)ccc2ccccc12 | - | . | . | . | . | . | . | . | . | . | .
Oc1cccc(/C=N/Nc2cc(N3CCCC3)nc(N3CCCC3)n2)c1 | . | 51 | - | - | 57 | - | - | 66 | - | - | -
CC(C)NC(=O)c1cc(C(=O)c2cc(Cl)ccc2O)coc1=N | - | - | - | - | - | - | . | . | . | . | .
O=C(OC1CCc2ccccc2C1=O)c1ccccc1O (centres undefined) | - | 80 | 70 | - | 82 | - | 81 | 80 | 92 | 67 | -
COc1ccccc1NS(=O)(=O)c1cccc(C(=O)NN=C(C)c2ccc(-n3ccnc3)cc2)c1 | - | . | . | . | . | . | . | . | . | . | .
O=C(CCC(=O)Nc1ccc(F)cc1)NN=Cc1cccc(Br)c1 | - | . | . | . | . | . | . | . | . | . | .
N#Cc1c(-c2ccccc2Cl)noc1/C=C/Nc1ccc(C(=O)O)cc1 | - | 69 | 95 | - | 95 | - | 89 | 97 | 97 | 84 | -
CCOc1ccc(N=Nc2c(=O)[nH]n3c(=O)cc(C)[nH]c23)cc1 | - | 95 | 92 | - | 96 | - | 97 | 98 | 102 | 98 | 93
Cc1c(N=Cc2c(O)n(C)c(=O)c3ccccc23)c(=O)n(-c2ccccc2)n1C | - | - | - | - | 52 | - | - | - | - | - | -
COc1ccc(OC)c(C(=O)c2coc3ccc(OC(C)=O)cc23)c1 | - | - | - | - | - | - | . | . | . | . | .
Cn1cccc1C=NNC(=O)c1cccnc1 | - | . | . | . | . | . | . | . | . | . | .
O=C(/C=C/c1ccc(Br)cc1)c1ccco1 | - | - | - | - | - | - | . | . | . | . | .
O=C(Nc1ccccc1)c1ccc(CSc2ccccn2)cc1 | - | 98 | 93 | - | 97 | - | 87 | 98 | 103 | 96 | -
Cc1ccc(-c2nc3ccccc3c(=O)o2)cc1 | - | - | - | - | 54 | - | - | - | - | - | -
Cc1ccc2occ(/C=C/C(=O)O)c(=O)c2c1 | - | - | - | - | 74 | - | 64 | 58 | 86 | 58 | 61
O=C(Nc1ccc2c(c1)CCC2)c1cccc(F)c1 | - | 92 | 76 | - | 88 | - | 91 | 91 | 100 | 88 | 90
SMILES | UCH37 inh | SENP7 inh | SENP8 block-1 | SENP1 inh | SENP6 block | SENP8 block-2 | SENP8 confirm | SENP6 confirm | SENP7 conf | Casp3 SENP sel | Luc interf
O=C1N/C(=C\c2nc3ccccc3s2)c2ccccc21 | . | 98.3 | 84.1 | . | 91.9 | . | - | - | - | - | -
CON=CC(=NNc1ccccc1)C(=O)c1ccccc1 | - | . | . | . | . | . | . | . | . | . | .
COc1cccc(C=Nc2cccc3c(=O)[nH][nH]c(=O)c23)c1O | - | 93.1 | 64.6 | - | 67.1 | - | - | - | - | - | -
CCOc1ccc(N(C(C)C(=O)NN=C(C)c2cccc(NC(=O)c3ccccc3)c2)S(C)(=O)=O)cc1 (centres undefined) | - | . | . | . | . | . | . | . | . | . | .
C=CCNC(=S)NN=C1CCCCCCC1 | - | - | - | - | - | - | . | . | . | . | .
COCCNC(=S)NN=C(C)c1ccc(C)c([N+](=O)[O-])c1 | - | . | . | . | . | . | . | . | . | . | .
Cc1ccc(C(=O)Nc2ccc(C(=O)NN=Cc3ccc(C)o3)cc2)cc1 | - | . | . | . | . | . | . | . | . | . | .
Cc1[nH]n(C(N)=S)c(=O)c1N=Nc1ccccc1C(F)(F)F | - | - | - | - | 54.0 | - | 55.5 | 53.4 | 77.4 | . | 50.2
CCOC(=O)c1cc(=O)n2c(nc3ccccc32)[nH]1 | - | 79 | 76 | - | 84 | - | 82 | 83 | 96 | 94 | 56
Cc1ccccc1-c1nnc(-c2ccc(Cl)cc2)o1 | - | 75 | 58 | - | - | - | - | - | - | - | -
O=C(c1cc([N+](=O)[O-])ccc1Cl)N1CCN(Cc2ccc3c(c2)OCO3)CC1 | - | - | - | - | - | - | . | . | . | . | .
Cc1nc(N=Cc2ccc(N(C)C)cc2)sc1C | - | . | . | . | . | . | . | . | . | . | .
